# Experimental data pooled from the literature.
# Lines come from different studies, so protocols differ.
# Target: Interleukin-1 receptor-associated kinase 4 (IRAK4, Homo sapiens, UniProt Q9NWZ3)
# Residues used in one study (Q9NWZ3 1-460): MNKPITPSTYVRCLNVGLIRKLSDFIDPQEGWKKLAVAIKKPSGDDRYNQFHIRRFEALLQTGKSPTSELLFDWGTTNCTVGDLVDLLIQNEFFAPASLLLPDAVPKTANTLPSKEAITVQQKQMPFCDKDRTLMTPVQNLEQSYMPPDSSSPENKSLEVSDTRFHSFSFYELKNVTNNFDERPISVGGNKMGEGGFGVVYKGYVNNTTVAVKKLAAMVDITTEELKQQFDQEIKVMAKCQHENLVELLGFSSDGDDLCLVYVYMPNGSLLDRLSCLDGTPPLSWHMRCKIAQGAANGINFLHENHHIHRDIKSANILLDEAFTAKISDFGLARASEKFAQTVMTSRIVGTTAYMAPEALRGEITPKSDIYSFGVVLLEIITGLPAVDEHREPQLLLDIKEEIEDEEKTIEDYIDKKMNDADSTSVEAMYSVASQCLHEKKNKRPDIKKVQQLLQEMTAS
Compound,observed,technique,tested at,remaining binding
CCS(=O)(=O)c1cc2cc(C[C@](O)(CC(C)(C)c3ccc(F)cc3C(N)=O)C(F)(F)F)[nH]c2cn1,cell-free assay,competition with immobilised ligand,1 µM,100%
COc1ccnn2ncc(-c3ccnc(N(C)C)n3)c12,binding,,1 µM,80%
Cn1cc(Cl)c2c(Oc3c(F)cc(Nc4cc(Cl)nc(N)n4)cc3F)ccnc21,cell-free assay,competition with immobilised ligand,0.1 µM,90%
CN(C)c1nccc(-c2cnn3ncccc23)n1,binding,,1 µM,73%
O=C(c1ccc(Nc2ncc(Cl)c(-c3cc4ccccc4s3)n2)cc1)N1CCC(N2CCCC2)CC1,binding,competition with immobilised ligand,1 µM,57%
CNC(=O)[C@@H]1CC[C@@H](n2c(-c3ccc4cnccc4c3)nc3ccc(C(=O)NCc4cccc(C(N)=O)c4)cc32)C1,binding,competition with immobilised ligand,1 µM,100%
C[C@H]1CCN(c2nccc(-c3cnn4ncccc34)n2)C1,binding,,1 µM,73%
O=C(c1ccc(Nc2nccc(-c3cc4ccccc4s3)n2)cc1)N1CCC(N2CCCC2)CC1,binding,competition with immobilised ligand,1 µM,100%
CCOC(=O)c1cc2cc(-c3cc(C(=O)NCc4ccc(C(=O)O)cc4)nn3C)ccc2[nH]1,cell-free assay,competition with immobilised ligand,0.1 µM,91%
N[C@@H]1CCN(c2nccc(-c3cnn4ncccc34)n2)C1,binding,,1 µM,99%
CNCc1ccccc1-c1csc([C@H](C)Nc2nc(C)nc3cc(OC)c(OC)cc23)c1,cell-free assay,competition with immobilised ligand,1 µM,89%
COc1ncc2cc3ccccc3nc2c1C#N,cell-free assay,competition with immobilised ligand,5 µM,97%
C[C@H](c1ccnc(Nc2nc3ccc(-c4cc(N(C)C)ncn4)cc3[nH]2)c1)N1CCN(C(=O)CC(F)(F)F)CC1,cell-free assay,competition with immobilised ligand,0.1 µM,100%
O=C(NCCCN1CCOCC1)c1ccc(Nc2nccc(-c3cc4ccccc4s3)n2)cc1,binding,competition with immobilised ligand,1 µM,75%
CC1CCCN1c1nccc(-c2cnn3ncccc23)n1 (centres unmarked),binding,,1 µM,84%
O=C(Nc1c[nH]nc1C(=O)NC1CCNCC1)c1cc(F)cc(F)c1,binding,competition with immobilised ligand,1 µM,100%
FC(F)(F)Oc1cccc(-c2cnc3ccc(-c4ccncc4)nn23)c1,cell-free assay,competition with immobilised ligand,5 µM,1.6%
CN(C)c1nccc(-c2cnc3ncccn23)n1,binding,,1 µM,74%
O=C(NCc1ncc(C(F)(F)F)cc1Cl)c1ccc2c(c1)C1(CCS(=O)(=O)CC1)[C@H](C1CC1)N2S(=O)(=O)c1ccc(F)cc1,cell-free assay,competition with immobilised ligand,1 µM,100%
Nc1ncc2c(n1)-c1c([nH]c3ccc(C#CC4CC4)cc13)CCCC2,binding,competition with immobilised ligand,1 µM,86%
